Bioassay records (PubChem)
Sampled rows, rich in hits. Any-hit rate of the full collection: about 0.74%.
RGS8-Gao = RGS8-Galphao binding modulators, primary screen, biochemical, multiplexed bead flow cytometry; hit rate 0.34% among 220,000; Guanine nucleotide-binding protein G(o) subunit alpha (Homo sapiens), P09471; actives lie on both sides; AID 1423, 2008; response (percent of control binding), % at 10 µM; in the data active means response below about 60% or above about 140%; inactive means in between;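 further: Galphao activated as the GDP aluminium fluoride complex binding bead-coupled RGS8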
RGS16-Gao = modulators of RGS16 binding to Galphao, primary screen, biochemical, human proteins, multiplexed bead flow cytometry; AID 1441, 2008; Regulator of G-protein signaling 16 (Homo sapiens) + Guanine nucleotide-binding protein …; hit rate 0.38% among 220,000; bead-based flow cytometry RGS16-Galphao binding, fluorescence; actives lie on both sides; binding response (% of control), % at 10 µM;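 further: Galphao activated by GDP with aluminum fluoride before binding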
Target sequence (O15492 whole entry, looked up): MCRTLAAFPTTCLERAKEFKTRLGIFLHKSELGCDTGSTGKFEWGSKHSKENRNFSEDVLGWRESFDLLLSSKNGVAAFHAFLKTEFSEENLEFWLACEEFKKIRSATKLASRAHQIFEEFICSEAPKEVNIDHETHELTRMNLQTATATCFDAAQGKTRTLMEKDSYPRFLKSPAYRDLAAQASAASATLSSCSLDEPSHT
Target sequence (P09471 whole entry, looked up): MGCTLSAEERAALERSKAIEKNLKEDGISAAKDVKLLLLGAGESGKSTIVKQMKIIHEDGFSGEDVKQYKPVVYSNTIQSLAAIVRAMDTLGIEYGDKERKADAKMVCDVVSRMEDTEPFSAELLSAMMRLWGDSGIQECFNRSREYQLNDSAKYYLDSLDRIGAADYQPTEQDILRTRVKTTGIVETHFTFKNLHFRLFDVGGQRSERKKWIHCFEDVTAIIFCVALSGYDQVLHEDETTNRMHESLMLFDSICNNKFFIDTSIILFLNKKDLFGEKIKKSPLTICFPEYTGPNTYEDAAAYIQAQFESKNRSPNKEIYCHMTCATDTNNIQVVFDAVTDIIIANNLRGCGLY
Calb biofilm kill = clotrimazole potentiators killing C. albicans biofilm, primary screen, 4-compound mixtures; C. albicans biofilm persisters + clotrimazole, fluorescence viability; primary screen in compound mixtures of four per well; inhibition, % at 7.6 µM; AID 1242, 2008; hit rate 0.02% among 120,000;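 active means inhibition above 30.3% in the primary screen of four-compound pools, then above 30% when the compound was retested; inconclusive means passed the primary limit but could not be retested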;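 further: compounds exposed to preformed 24 h biofilms for 48 h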
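Probe or stimulus – Clotrimazole 50 µg/mL co-treatment · System – C. albicans biofilms · Schedule – 24 h biofilm formation, then 48 h compound exposure, 37 °C · Evaluation – percent inhibition of biofilm viability · Technique – 2-h Alamar Blue fluorescence, 535/590 nm excitation/emission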
RGS4-Gao reg = modulators of RGS4 binding to Galphao, primary screen, biochemical, multiplexed bead flow cytometry; actives lie on both sides; hit rate 0.33% among 220,000; Guanine nucleotide-binding protein G(o) subunit alpha (Homo sapiens), P09471; binding response (% of control), % at 10 µM; in the data active means binding response below about 49% or above about 150%; inactive means in between;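 further: fluorescent Galphao activated with aluminum fluoride binding bead-coupled RGS4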
RGS7-Gao reg = RGS7-Galphao binding modulators, primary screen, biochemical, multiplexed bead flow cytometry. Guanine nucleotide-binding protein G(o) subunit alpha (Homo sapiens), P09471. actives lie on both sides. binding response (% of control), % at 10 µM. AID 1439, 2008. hit rate 0.35% among 220,000; in the data active means binding response below about 49% or above about 150%; inconclusive means no clear call, values can overlap the other calls; inactive means in between;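 further: fluorescent Galphao held in activated GDP-AlF4 state binding bead-coupled RGS7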
RGS4-Gao HTS = modulators of RGS–Galpha-o binding, primary screen, biochemical, multiplexed beads, flow cytometry, RGS4/7/8/16/19. shares compounds with RGS16-Gao. multiplexed bead flow cytometry. RGS4–Galpha-o binding response, % at 10 µM. hit rate 99% among 1,600. AID 1504, 2009;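 further: fluorescently labeled Galpha-o bound to GDP with aluminium fluoride binding biotinylated RGS beads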
Target sequence (P09471 whole entry, looked up): as above
Target sequence (P49798 whole entry, looked up): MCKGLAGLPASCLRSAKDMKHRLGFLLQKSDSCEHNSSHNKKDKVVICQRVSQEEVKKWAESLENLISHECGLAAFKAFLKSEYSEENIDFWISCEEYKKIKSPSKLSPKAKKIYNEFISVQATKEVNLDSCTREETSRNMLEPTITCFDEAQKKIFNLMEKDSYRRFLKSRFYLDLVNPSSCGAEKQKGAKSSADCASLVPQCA
Biotin-avidin = disruption of biotin probe capture by avidin, counter-screen for RGS protein interaction modulators, biochemical, flow cytometry, bead-based. shares compounds with RGS16-Gao. streptavidin beads, fluorescein-biotin binding. inhibition, % at 10 µM. 1,700 tested, under 10 active. AID 1783, 2009;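 active means inhibition above 50%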;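 further: median green fluorescence of gated singlet beads compared with DMSO control wells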
RGS8-Gao single = RGS8-Galphao binding modulators, confirmation, biochemical, multiplexed bead flow cytometry, single concentration | binding response (% of control), % at 10 µM | bead-based flow cytometry RGS8-Galphao binding, fluorescence; actives lie on both sides | shares compounds with RGS16-Gao | hit rate 3% among 1,700; in the data active means binding response below about 72% or above about 130%; inactive means in between;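 further: Galphao activated as GDP AlF4 complex before binding bead RGS8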
RGS7-Gao single = RGS7-Galphao binding modulators, confirmation, biochemical, multiplexed bead flow cytometry, single concentration. hit rate 7.8% among 1,700. bead-based flow cytometry RGS7-Galphao binding; actives lie on both sides. response (percent of control binding), % at 10 µM. shares compounds with RGS16-Gao; in the data active means response below about 75% or above about 130%; inactive means in between;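 further: fluorescent Galphao activated with GDP and aluminum fluoride binding bead-coupled RGS7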
RGS16-Gao conf = modulators of RGS16-Galphao protein binding, confirmation, biochemical, single concentration, multiplexed bead flow cytometry. shares compounds with RGS16-Gao. bead-based flow cytometry; actives lie on both sides. response (% of control binding), % at 10 µM. hit rate 4% among 1,700; in the data active means response below about 74% or above about 130%; inactive means in between;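 further: Galphao activated as the GDP aluminium fluoride complex binding bead-coupled RGS16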
RGS4-Gao single = modulators of RGS4-Galphao protein binding, confirmation, biochemical, single concentration, multiplexed bead flow cytometry; shares compounds with RGS16-Gao; actives lie on both sides; binding response (% of control), % at 10 µM; hit rate 4% among 1,700; in the data active means binding response below about 74% or above about 130%; inactive means in between
RGS19-Gao single = regulators of RGS19-Galphao binding, confirmation, biochemical, single point, multiplexed bead flow cytometry; hit rate 5% among 1,700; AID 1841, 2009; response (percent of control binding), % at 10 µM; shares compounds with RGS16-Gao; bead-based flow cytometry RGS19-Galphao binding; actives lie on both sides; in the data active means response below about 50% or above about 160%; inactive means in between
Each line names hits and unclear results; the compound was inactive in the other large screens (follow-up assays come after a bar, where shown); [ ] = another dose, or the depositor's remark. Unless noted, how the calls were made is not given here.

CCN(CC)c1nc(-c2ccccn2)nc(-c2ccccc2)c1C#N	none
Cc1ccc(N2CCN(CCc3nc4cc(NS(C)(=O)=O)ccc4n3C)CC2)cc1	RGS8-Gao 147.1[activator] (no result: Calb biofilm kill) | RGS4-Gao HTS 120.0 | Biotin-avidin inactive | RGS8-Gao single inactive | RGS7-Gao single inactive | RGS16-Gao conf inactive | RGS4-Gao single inactive | RGS19-Gao single inactive
COc1ccc(/C=C/C(=O)NCCSCc2ccco2)cc1OC	RGS7-Gao reg inconclusive
CCNC(=O)C12CCC(C)(C(=O)O1)C2(C)C (stereo not drawn)	none
CC1(C)Cc2cccc(OCC(=O)OCC(=O)Nc3cccc(S(N)(=O)=O)c3)c2O1	RGS7-Gao reg inconclusive
NC(N)=NC(N)=Nc1ccc2ccccc2c1	none
COc1ccc(N=C(C)C2=C(O)c3ccccc3C2=O)cc1	none
Cc1cc(NC(=O)c2c(-c3c(Cl)cccc3Cl)noc2C)n(C)n1	RGS7-Gao reg inconclusive
OCCN(Cc1ccccc1)Cc1cccc(C(F)(F)F)c1	none (no result: RGS8-Gao, RGS16-Gao, Calb biofilm kill, RGS4-Gao reg, RGS7-Gao reg) | Biotin-avidin inactive | RGS8-Gao single inactive | RGS7-Gao single inactive | RGS16-Gao conf inactive | RGS4-Gao single inactive | RGS19-Gao single inactive
Cc1ccc(N/C(=C\C(=O)c2ccccc2)C(=O)O)cc1	none
CCOC(=O)c1c(Cc2ccccc2)c[nH]c1C	none
CC(=O)N1CCOCCOCCN(C(C)=O)CCOCC1	none
CS(=O)(=O)N(CC(=O)Nc1ccc2c(c1)OCCO2)Cc1ccccc1	none (no result: Calb biofilm kill)
COc1ccc(N=C(N(C)C)P(=O)(N(C)C)N(C)C)cc1	RGS8-Gao 150[activator] (no result: Calb biofilm kill) | RGS4-Gao HTS 138 | Biotin-avidin inactive | RGS8-Gao single inactive | RGS7-Gao single inactive | RGS16-Gao conf inactive | RGS4-Gao single inactive | RGS19-Gao single inactive
COc1ccccc1CC(=O)Nc1ccc2c(c1)C(=O)NC2=O	RGS7-Gao reg inconclusive
CC(C)c1ccc(NC(=O)COC(=O)C2=COCCO2)cc1	none (no result: Calb biofilm kill)
Clc1ccc(-c2csc3ncnc(Cl)c23)cc1	none
CCOC(=O)C1CCN(CCC(=O)Nc2ccc(C)c(C)c2)CC1	none
Cc1ccc(NC(=O)CSc2nnc(-c3ccccn3)n2N)c(Br)c1	RGS7-Gao reg inconclusive
COc1ccc2[nH]c(=O)c(CN(C(=O)c3cccnc3)c3ccccc3C)cc2c1	RGS8-Gao 142[activator], RGS16-Gao 280[activator], RGS4-Gao reg 307[activator], RGS7-Gao reg inconclusive | Biotin-avidin inactive | RGS8-Gao single inactive | RGS7-Gao single 56 | RGS16-Gao conf 73 | RGS4-Gao single 72 | RGS19-Gao single 39
CCN(CC)C(=O)C[n+]1cccc(/C=N/O)c1	none
NNc1ncnc2scc(-c3ccc(Cl)cc3)c12	RGS8-Gao 149[activator] | RGS4-Gao HTS 138 | Biotin-avidin inactive | RGS8-Gao single inactive | RGS7-Gao single inactive | RGS16-Gao conf inactive | RGS4-Gao single inactive | RGS19-Gao single inactive
Cc1ccc(CNC(=O)Cn2cccc2C(=O)c2ccccc2)cc1	none (no result: RGS8-Gao, RGS16-Gao, Calb biofilm kill) | Biotin-avidin inactive | RGS8-Gao single inactive | RGS7-Gao single inactive | RGS16-Gao conf inactive | RGS4-Gao single inactive | RGS19-Gao single inactive
COc1ccc(N=C(c2ccccc2)c2c(C)[nH]n(-c3ccccc3)c2=O)c(OC)c1	RGS7-Gao reg inconclusive
CCc1ccc(CCC(=O)Nc2nnc(C)s2)o1	none (no result: Calb biofilm kill)
CCOC(=O)/C=C(\C)Sc1cc(O)c2ccccc2c1O	RGS8-Gao 50.3, RGS16-Gao 11.2, RGS7-Gao reg inconclusive | RGS4-Gao HTS 80.9
O=C(O)c1cc(S(=O)(=O)N2CCOCC2)ccc1N1CCOCC1	none (no result: Calb biofilm kill)
N#Cc1cccc(C(c2nnnn2Cc2ccccc2)N2CCCC2)c1 (stereo not drawn)	none (no result: Calb biofilm kill)
COc1ccc2oc3cc(C)[n+]([O-])c(-c4ccc(Cl)cc4)c3c2c1	RGS4-Gao reg 41 | Biotin-avidin inactive | RGS8-Gao single inactive | RGS7-Gao single inactive | RGS16-Gao conf inactive | RGS4-Gao single inactive | RGS19-Gao single inactive
O=C(NCCCN1CCOCC1)c1sc2cc([N+](=O)[O-])ccc2c1Cl	RGS16-Gao 25, RGS7-Gao reg inconclusive | RGS4-Gao HTS 100 | Biotin-avidin inactive | RGS8-Gao single 65 | RGS7-Gao single inactive | RGS16-Gao conf 13 | RGS4-Gao single inactive | RGS19-Gao single 30
CC(C)(C)c1ccc(C(=O)NNc2cc(N3CCCCC3)nc(N3CCCCC3)n2)cc1	RGS8-Gao 173[activator], RGS16-Gao 560[activator], RGS4-Gao reg 842[activator], RGS7-Gao reg 643[activator] (no result: Calb biofilm kill) | Biotin-avidin inactive | RGS8-Gao single inactive | RGS7-Gao single inactive | RGS16-Gao conf inactive | RGS4-Gao single inactive | RGS19-Gao single inactive
CN(Cc1cn(C)nc1-c1ccccc1F)CC1CCCCO1 (stereo not drawn)	RGS7-Gao reg 46 | RGS4-Gao HTS 74 | Biotin-avidin inactive | RGS8-Gao single inactive | RGS7-Gao single inactive | RGS16-Gao conf inactive | RGS4-Gao single inactive | RGS19-Gao single inactive
